Data on six compounds can be found in ChEMBL document CHEMBL4304822, “Mitochondrial-targeted Hsp90 C-terminal inhibitors manifest anti-proliferative activity” (Bioorg Med Chem Lett, 2019).

Activity calls are given as the source filed them. No cut-off for these calls is given here.

The nature of series [1]: Drug uptake in mitochondria in human PC3 cells incubated for 24 hrs by LC/MS analysis. Particulars: pc-3, 24 h. Type of series: ADME. In outline: (§1)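 PC3 cells treated for 24 h, then separated into subcellular fractions; the compound in each isolated fraction was quantified by LC-MS.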
In series [2] the test system is MCF7. The series can be described thus: Antiproliferative activity against human MCF7 cells by MTT assay. Type of series: functional, cell-based.
The subject of series [3] is PC-3. The series can be described thus: Antiproliferative activity against human PC3 cells by MTT assay. Type of series: functional, cell-based. (Tetrazolium dyes change colour on reduction, which living cells bring about.)
Series [4] concerns SK-BR-3. Kind of series: Antiproliferative activity against human SKBR3 cells by MTT assay. Type of series: functional, cell-based.
The subject of series [5] is HCT-116. The series can be described thus: Antiproliferative activity against human HCT116 cells by MTT assay. The format is functional, cell-based.
Series [6] addresses T1, Heat shock protein HSP90 (Homo sapiens, UniProt P07900+P08238). Kind of series: Inhibition of HSP90 at C-terminus in human SKBR3 cells assessed as induction of Raf1 protein degradation at 0.5 to 5 times antiproliferative IC50 incubated for 24 hrs by Western blot analysis. The format is cell-based. (In general: In western blotting, separated proteins are transferred to a membrane and probed.)

Series [7] has as its system SK-BR-3. The series can be described thus: Ratio of IC50 for N-(4'-(3-(dimethylamino)propoxy)biphenyl-4-yl)-3',6-dimethoxybiphenyl-3-carboxamide to IC50 for test compound for antiproliferative activity against human SKBR3 cells. The format is functional.
Series [8] addresses T1, Heat shock protein HSP90. The series can be described thus: Inhibition of HSP90 at C-terminus in human SKBR3 cells assessed as Her2 protein degradation at 0.5 to 5 times antiproliferative IC50 incubated for 24 hrs by Western blot analysis. Type of series: cell-based.
The target in series [9] is T1, Heat shock protein HSP90. The series can be described thus: Inhibition of HSP90 at C-terminus in human SKBR3 cells assessed as AKT protein degradation at 0.5 to 5 times antiproliferative IC50 incubated for 24 hrs by Western blot analysis. Type of series: cell-based.
In series [10] the target is T1, Heat shock protein HSP90. The series can be described thus: Inhibition of HSP90 at C-terminus in human SKBR3 cells assessed as induction of CDK4 protein degradation at 0.5 to 5 times antiproliferative IC50 incubated for 24 hrs by Western blot analysis. The format is cell-based.
Series [11] deals with T1, Heat shock protein HSP90. Kind of series: Inhibition of HSP90 […] in human SKBR3 cells assessed as induction of heat shock response by measuring increase in HSP70 protein level at 0.5 to 5 times antiproliferative IC50 incubated for 24 hrs by Western blot analysis. Type of series: cell-based.
A short description of series [12]: Drug uptake in cytoplasm in human PC3 cells assessed as lowered drug accumulation incubated for 24 hrs by LC/MS analysis. Type of series: ADME, subcellular. Particulars: pc-3, 24 h. In outline: as §1
Series [13] concerns MCF7. Kind of series: Ratio of IC50 for N-(4'-(3-(dimethylamino)propoxy)biphenyl-4-yl)-3',6-dimethoxybiphenyl-3-carboxamide to IC50 for test compound for antiproliferative activity against human MCF7 cells. Type of series: functional.
In series [14] the test system is MCF7. Kind of series: Ratio of IC50 for N-(7-(3-(dimethylamino)propoxy)-8-methyl-2-oxo-2H-chromen-3-yl)-3',6-dimethoxybiphenyl-3-carboxamide to IC50 for test compound for antiproliferative activity against human MCF7 cells. The format is functional.
Series [15] relates to MCF7. Kind of series: Ratio of IC50 for N-((1r,4r)-4-(4-(3-(dimethylamino)propoxy)phenyl)cyclohexyl)-3',6-dimethoxybiphenyl-3-carboxamide to IC50 for test compound for antiproliferative activity against human MCF7 cells. The format is functional.

A word on the IC50: it is the point on the concentration scale where inhibition reaches its midpoint. A higher IC50 goes with weaker potency. For the compound `COc1cccc(-c2cc(C(=O)Nc3ccc(-c4ccc(OCCCN(C)C)cc4)cc3)ccc2OC)c1`, in series [1], the Drug uptake result is given as “Active”. Besides, the IC50 in series [2] was determined as 2.14 µM; in series [3], 3.53 µM; in series [4], 2.03 µM; in series [5], 1.49 µM.

In the case of `COc1cccc(-c2cc(C(=O)Nc3ccc(-c4ccc(OCCC[P+](c5ccccc5)(c5ccccc5)c5ccccc5)cc4)cc3)ccc2OC)c1.[Br-]`, the Drug uptake entry in [1] and in series [12] was “Active” in each case. The inhibition result in series [6] and in [10] was “Active” throughout. Also, the IC50 in series [2] worked out at 0.93 µM; in series [3], 2.94 µM; in series [4] it was 0.21 µM; in series [5] it was 0.45 µM. Moreover, the “Ratio IC50” value was determined as 10 in series [7] and 2 in series [13]. In addition, the inhibition result in series [8] and in series [9] was “inactive” in each case. In addition, the Activity result in [11] was “Non-Toxic”.

In the case of `COc1cccc(-c2cc(C(=O)Nc3cc4ccc(OCCC[P+](c5ccccc5)(c5ccccc5)c5ccccc5)c(C)c4oc3=O)ccc2OC)c1.[Br-]`, the Drug uptake result in series [1] and in [12] was “Active” each time. The inhibition entry in series [6] and in [10] was “Active” in each case. For the same compound, the IC50 amounted to 0.8 µM in series [2], 1.94 µM in [3], 0.31 µM in series [4] and 0.64 µM in series [5]. Moreover, the inhibition entry in series [8] and in series [9] was “inactive” each time. The Activity result in series [11] is “Non-Toxic”. Also, the “Ratio IC50” value in [14] was determined as 2.

As to `COc1cccc(-c2cc(C(=O)Nc3cc4ccc(OCCCN(C)C)c(C)c4oc3=O)ccc2OC)c1`, in [1], the Drug uptake result is “Active”. Moreover, the IC50 is 1.8 µM in [2], 1.01 µM in [3], 0.85 µM in series [4] and 0.83 µM in [5].

For the compound `COc1cccc(-c2cc(C(=O)N[C@H]3CC[C@H](c4ccc(OCCCN(C)C)cc4)CC3)ccc2OC)c1`, the Drug uptake entry in series [1] was “Active”. In addition, the results for the IC50 in series [2] and in [4] were 0.34 µM and 0.25 µM, respectively.

In the case of `COc1cccc(-c2cc(C(=O)N[C@H]3CC[C@H](c4ccc(OCCC[P+](c5ccccc5)(c5ccccc5)c5ccccc5)cc4)CC3)ccc2OC)c1.[Br-]`, the Drug uptake entry in [1] and in [12] was “Active” throughout. Moreover, in [6], the inhibition entry was “Active”. Moreover, the IC50 in [2] was 0.17 µM; in [3] it was 1.56 µM; in [4], 0.23 µM; in [5], 0.38 µM. Further, the inhibition entry in series [8] and in [9] was “inactive” each time. Further, the Activity entry in series [11] is “Non-Toxic”. For the same compound, the “Ratio IC50” value in series [15] is recorded as 2.
